Screening data deposited in PubChem BioAssay by several laboratories.
S1P4 ag = human S1P4 receptor agonism; S1P4-expressing cell line, agonist reporter assay; activation, % at 4.98 µM; hit rate 0.35% among 220,000; AID 1509; in the data active means activation above about 11%
Target sequence (O95977 whole entry, looked up): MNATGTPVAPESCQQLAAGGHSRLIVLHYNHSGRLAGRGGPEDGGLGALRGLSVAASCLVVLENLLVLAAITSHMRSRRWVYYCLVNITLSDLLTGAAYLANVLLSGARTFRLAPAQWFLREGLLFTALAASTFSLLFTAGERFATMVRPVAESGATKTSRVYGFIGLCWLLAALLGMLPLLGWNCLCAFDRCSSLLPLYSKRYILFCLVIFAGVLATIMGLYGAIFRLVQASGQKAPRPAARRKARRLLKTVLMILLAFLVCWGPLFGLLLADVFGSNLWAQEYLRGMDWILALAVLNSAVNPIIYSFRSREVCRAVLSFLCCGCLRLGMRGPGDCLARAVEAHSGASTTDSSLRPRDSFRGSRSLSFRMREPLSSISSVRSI
Biofilm kill mix = mixtures killing C. albicans biofilm; inhibition, % at 7.6 µM; hit rate 0.02% among 120,000; C. albicans biofilm persisters + clotrimazole, fluorescence viability; primary screen in compound mixtures of four per well;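 further: compounds exposed to preformed 24 h biofilms for 48 h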
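Probe or stimulus – Clotrimazole 50 µg/mL co-treatment · System – C. albicans biofilms · Schedule – 24 h biofilm formation, then 48 h compound exposure, 37 °C · Evaluation – percent inhibition of biofilm viability · Technique – 2-h Alamar Blue fluorescence, 535/590 nm excitation/emission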
S1P4 antag = blocks the human S1P4 receptor; O95977; S1P4-expressing cells, antagonist mode, reporter read-out; hit rate 0.26% among 220,000; inhibition, % at 4.98 µM; in the data active means inhibition above about 29%
S1P3 antag = antagonists of human S1P3 receptor. hit rate 0.27% among 170,000. Q99500. inhibition, % at 4.98 µM. CHO S1P3 NFAT-BLA reporter, FRET fluorescence, antagonist mode;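 active means inhibition above the plate cutoff, the mean inhibition of test wells on that plate plus 3 SD, cut at about 28% in these data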;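 further: cells challenged with S1P at its EC80 of 0.8 µM; blue over green emission ratio from cleaved BLA substrate after 4 h stimulation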
Target sequence (Q99500 whole entry, looked up): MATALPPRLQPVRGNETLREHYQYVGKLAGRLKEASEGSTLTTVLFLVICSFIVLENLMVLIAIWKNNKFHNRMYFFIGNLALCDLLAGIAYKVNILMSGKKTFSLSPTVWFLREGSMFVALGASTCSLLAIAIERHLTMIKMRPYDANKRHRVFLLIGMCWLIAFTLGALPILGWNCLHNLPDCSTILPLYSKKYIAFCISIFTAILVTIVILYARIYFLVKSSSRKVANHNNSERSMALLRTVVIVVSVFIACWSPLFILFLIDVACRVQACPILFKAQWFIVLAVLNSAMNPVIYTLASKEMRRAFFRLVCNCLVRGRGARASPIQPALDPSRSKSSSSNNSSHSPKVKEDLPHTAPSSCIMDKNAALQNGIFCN
MDM2 E3 inh = inhibitors of human Mdm2 E3 ubiquitin ligase; Q00987; cell-based MDM2 ubiquitination luciferase reporter, 2 h; 0 = plate control, 100 = twice control, blank-subtracted; signal enhancement, % at 5 µM; hit rate 0.11% among 210,000; AID 1230;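 active means signal enhancement of 30% or more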;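 further: luminescence tracks abundance of the self-degrading MDM2-luciferase fusion protein; higher signal means inhibition of MDM2 E3 ligase activity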
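Material: stable MDM2–luciferase fusion reporter cells / Quantity: 2000 cells/well / Dosing: single 5 µM compound dose, 0.2% final DMSO / Buffer or medium: DMEM / Schedule: 4 h cell settling then 2 h compound exposure, 37 °C / Detection: luminescence with SteadyLite reagent, 15 min at room temperature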
S1P4 antag conf = human S1P4 antagonism, confirmation. shares compounds with S1P4 antag. S1P4-expressing cell line, antagonist mode, reporter read-out. inhibition, % at 4.98 µM. hit rate 71% among 520. AID 1524; in the data active means inhibition above about 30%
S1P1 antagonist = counter-screen for S1P4 antagonists: antagonists of human S1P1; cell-based S1P1 antagonist counterscreen, inhibition; inhibition, % at 4.98 µM; hit rate 37% among 520; shares compounds with S1P4 antag; AID 1564; in the data active means inhibition above about 40%;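 further: receptor stimulated with S1P near its EC80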
Of the large screens only hits and unclear results are named; the others gave an inactive call (follow-up assays come after a bar, where shown). The list is not random: actives were taken first. Their share in the collection is about 0.9%.

CC1=C(C(=O)Nc2ccc([N+](=O)[O-])cc2)C(c2cccc(C(F)(F)F)c2)NC(=S)N1c1ccccc1 (centres undefined)	S1P4 antag 31 (no result: Biofilm kill mix, S1P3 antag) | S1P4 antag conf 33 | S1P1 antagonist inactive
O=C(OCn1ncc(Br)c(Br)c1=O)c1c(F)cccc1F	S1P4 antag 59 (no result: Biofilm kill mix, S1P3 antag, MDM2 E3 inh) | S1P4 antag conf 116 | S1P1 antagonist inactive
CCCCOc1ccccc1C(=O)NCCCC(=O)O	S1P4 antag 35 (no result: Biofilm kill mix, S1P3 antag) | S1P4 antag conf inactive | S1P1 antagonist inactive
CCN(C(=O)COC(=O)c1nn(-c2ccccc2)c(=O)c2ccccc12)C1CCS(=O)(=O)C1 (centres undefined)	none (no result: MDM2 E3 inh)
Cc1ccc(S(=O)(=O)Nc2cccc3ncccc23)s1	S1P4 antag 47 (no result: Biofilm kill mix) | S1P4 antag conf 108 | S1P1 antagonist 109
O=c1cc(CNc2ccc(Br)cc2)nc2sccn12	none
CCCN1CCCc2ccccc21	none (no result: Biofilm kill mix, S1P3 antag)
CC1CCCCC1NC(=O)CN1C(=O)c2cccc(N)c2C1=O (centres undefined)	S1P4 antag 32 | S1P4 antag conf 30 | S1P1 antagonist inactive
Nc1nc(SCC(=O)NCCc2ccccc2)[nH]c(=O)c1-c1ccccc1	none
O=C(Nc1ccc(Cl)cc1)c1cccnc1N1CCCCC1	S1P4 antag 95 (no result: Biofilm kill mix, S1P3 antag) | S1P4 antag conf inactive | S1P1 antagonist inactive
Cc1ccc(S(=O)(=O)CCN2C=CC(C(F)(F)F)=NCC2)cc1	S1P4 antag 33 | S1P4 antag conf inactive | S1P1 antagonist inactive
O=S(=O)(c1ccc2ccccc2c1)N1C=CC(C(F)(F)F)=NCC1	none (no result: Biofilm kill mix, S1P3 antag)
CCOC(=O)CCS(=O)(=O)c1nc(-c2ccccc2)cc(C(F)(F)F)n1	S1P4 antag 84 (no result: Biofilm kill mix) | S1P4 antag conf 114 | S1P1 antagonist 52
C(=N\n1cnnc1)/c1ccc2c(c1)OCO2	S1P4 antag 31 (no result: Biofilm kill mix) | S1P4 antag conf inactive | S1P1 antagonist inactive
CCCN1C(=O)/C(=C/c2ccc(OCC(=O)OCC)cc2)NC1=S	S1P4 antag 30 | S1P4 antag conf inactive | S1P1 antagonist inactive
COc1cccc(SCC2CSc3nc4ccccc4c(=O)n32)c1 (centres undefined)	none
O=C(NCc1ccco1)c1ccccc1-c1nc(-c2ccccc2)no1	S1P4 antag 30 (no result: Biofilm kill mix, S1P3 antag) | S1P4 antag conf inactive | S1P1 antagonist inactive
CCc1ccc(OCC(=O)NC(C)C)cc1	none
Cc1ccc(-c2cc3c(nn2)-c2ccccc2C3=O)cc1	none (no result: MDM2 E3 inh)
O=C(Cn1ncc(Cl)c(Cl)c1=O)NC1CCS(=O)(=O)C1 (centres undefined)	none (no result: MDM2 E3 inh)
CN1CCN(c2nc(-c3ccccc3)c3cc(Cl)ccc3n2)CC1	none (no result: Biofilm kill mix)
Cc1ccccc1CS(=O)(=O)c1nnc([C@H](CC(C)C)NC(=O)OC(C)(C)C)o1	S1P4 antag 86 (no result: Biofilm kill mix) | S1P4 antag conf 113 | S1P1 antagonist inactive
Cc1ccc(S(=O)(=O)Oc2ccccc2/C=N/NC(N)=S)cc1	none (no result: Biofilm kill mix, S1P3 antag)
COC(=O)c1cc(=O)n(Cc2ccco2)c(=Nc2ccc(F)c(Cl)c2)s1	S1P4 antag 34 (no result: Biofilm kill mix) | S1P4 antag conf 102 | S1P1 antagonist 60
O=[N+]([O-])c1ccc(-n2nnnc2-c2ccccc2)c([N+](=O)[O-])c1	S1P4 antag 35 | S1P4 antag conf 53 | S1P1 antagonist inactive
NC(=O)c1cc2ccccc2oc1=NCc1ccccc1	none (no result: Biofilm kill mix, S1P3 antag)
Cc1cc(NC(=O)CCCS(=O)(=O)c2nc(-c3cccs3)cc(C(F)(F)F)n2)no1	S1P4 antag 40 (no result: Biofilm kill mix) | S1P4 antag conf 111 | S1P1 antagonist 45
COC(=O)c1sccc1NC(=O)C1CC1	none
COc1ccc(-c2csc(NC3OC(=O)c4c3ccc(OC)c4OC)n2)cc1OC (centres undefined)	S1P4 antag 32 | S1P4 antag conf 58 | S1P1 antagonist 44
CC(=O)OCc1cc(-c2nc3ccccc3[nH]c2=O)nn1-c1ccc(Cl)cc1	none
O=C(Oc1ccc(Br)cc1C(=O)/C=C/c1ccccc1F)c1ccco1	S1P4 antag 41 (no result: Biofilm kill mix, S1P3 antag, MDM2 E3 inh) | S1P4 antag conf 94 | S1P1 antagonist inactive
C=CCNC(=O)C1CC2Cn3c(nc4cc5ccccc5cc43)C2N1C (centres undefined)	none (no result: S1P4 ag, S1P4 antag, S1P3 antag)
O=C(Nc1cccc2ccccc12)/C(Cl)=C/c1ccccc1	S1P4 antag 61 (no result: Biofilm kill mix, S1P3 antag) | S1P4 antag conf 68 | S1P1 antagonist inactive
CCc1ccc2c(c1)/C(=C/C(=O)c1cccs1)C(=O)N2	S1P4 antag 66 (no result: Biofilm kill mix, S1P3 antag) | S1P4 antag conf 109 | S1P1 antagonist 78
Cc1nc2c(C)cccc2cc1C(=O)N/N=C/c1cccnc1	none
CC[C@@H](C)[C@H](NC(=O)OC(C)(C)C)c1nnc(S(=O)(=O)Cc2cc(C)ccc2C)o1	S1P4 antag 57 (no result: Biofilm kill mix) | S1P4 antag conf 105 | S1P1 antagonist inactive
CCCCNC(=O)CN1C(=O)c2cccc(N)c2C1=O	S1P4 antag 39 | S1P4 antag conf inactive | S1P1 antagonist inactive
CCOC(=O)c1sc(-c2ccc(C(F)(F)F)cc2)nc1O	S1P4 antag 38 | S1P4 antag conf 34 | S1P1 antagonist inactive
O=C1/C(=C/c2ccc(O)cc2)SC(=S)N1CC1CCCO1 (centres undefined)	S1P4 antag 30 | S1P4 antag conf inactive | S1P1 antagonist inactive
CCOC(=O)c1[nH]c2ccccc2c1NC(=O)COC	none (no result: Biofilm kill mix)
CC(=O)c1cc(Cl)ccc1OC(=O)c1ccco1	none (no result: Biofilm kill mix)
CC(=O)Cn1ncc(Br)c(Br)c1=O	S1P4 antag 33 | S1P4 antag conf 111 | S1P1 antagonist 51
CCN(CC)CCNC(=O)c1ccc2c(c1NCCO)C(=O)c1ccccc1C2=O	S1P4 antag 81 | S1P4 antag conf inactive | S1P1 antagonist inactive
Cc1cc(NC(=O)c2ccc([N+](=O)[O-])o2)ccc1NC(=O)c1ccco1	S1P4 antag 90 | S1P4 antag conf 107 | S1P1 antagonist 58
Cc1ccc(C2CC2C(=O)NNC(=S)Nc2ccc(Cl)cc2)cc1 (centres undefined)	none (no result: S1P3 antag)
Cc1ccccc1-c1cc2c(nn1)-c1ccccc1C2=O	S1P4 antag 93 (no result: Biofilm kill mix, S1P3 antag) | S1P4 antag conf inactive | S1P1 antagonist inactive
CCOc1cc(/C=C/C(=O)Nc2ccc(C(=O)NCCN(CC)CC)cc2)ccc1OCC(C)C	none
Cc1cccc(/C=N/NC(=O)c2cc3c(s2)-c2ccccc2CC3)c1	none (no result: Biofilm kill mix, S1P3 antag)
Cc1ccc(-n2c(=O)c(C#N)cc3c(=O)n4ccccc4nc32)cc1	none
COc1ccc2cc(C(=O)NCc3ccccc3)c(=Nc3ccc(C(=O)O)cc3)oc2c1	none
CCCOc1ccc(/C=C2\SC(=S)N(CC3CCCO3)C2=O)cc1 (centres undefined)	none
CCn1ccnc1CN(C)Cc1nc(CCC(C)C)no1	none
Cc1c(NC(=O)Nc2ccc(Cl)cc2)c(=O)n(-c2ccccc2)n1C	none (no result: Biofilm kill mix)
O=S(=O)(Nc1ccccn1)c1cccs1	none
N#C/C(=C\c1ccco1)C(=O)NCC1CCCO1 (centres undefined)	none
O=C(/C=C/c1ccc(Br)cc1)c1ccco1	S1P4 antag 54 | S1P4 antag conf 81 | S1P1 antagonist inactive
Cc1cc(Nc2cccc(Cl)c2)n2ncnc2n1	none (no result: MDM2 E3 inh)
Cc1c(/C=C/C(=O)c2ccccc2)cnn1C	none (no result: Biofilm kill mix, S1P3 antag)
